Results reported in ChEMBL document CHEMBL3751740, “New MKLP-2 inhibitors in the paprotrain series: Design, synthesis and biological evaluations” (Bioorg Med Chem, 2016).

Assays:
[1] = target: T1, Kinesin-1 heavy chain (Homo sapiens) (UniProt P33176); test: Inhibition of porcine brain microtubule-stimulated human recombinant GST-tagged Kif5B ATPase activity at 15 uM by microplate reader in presence of Mg2+ ATP relative to control
T1 sequence (whole entry): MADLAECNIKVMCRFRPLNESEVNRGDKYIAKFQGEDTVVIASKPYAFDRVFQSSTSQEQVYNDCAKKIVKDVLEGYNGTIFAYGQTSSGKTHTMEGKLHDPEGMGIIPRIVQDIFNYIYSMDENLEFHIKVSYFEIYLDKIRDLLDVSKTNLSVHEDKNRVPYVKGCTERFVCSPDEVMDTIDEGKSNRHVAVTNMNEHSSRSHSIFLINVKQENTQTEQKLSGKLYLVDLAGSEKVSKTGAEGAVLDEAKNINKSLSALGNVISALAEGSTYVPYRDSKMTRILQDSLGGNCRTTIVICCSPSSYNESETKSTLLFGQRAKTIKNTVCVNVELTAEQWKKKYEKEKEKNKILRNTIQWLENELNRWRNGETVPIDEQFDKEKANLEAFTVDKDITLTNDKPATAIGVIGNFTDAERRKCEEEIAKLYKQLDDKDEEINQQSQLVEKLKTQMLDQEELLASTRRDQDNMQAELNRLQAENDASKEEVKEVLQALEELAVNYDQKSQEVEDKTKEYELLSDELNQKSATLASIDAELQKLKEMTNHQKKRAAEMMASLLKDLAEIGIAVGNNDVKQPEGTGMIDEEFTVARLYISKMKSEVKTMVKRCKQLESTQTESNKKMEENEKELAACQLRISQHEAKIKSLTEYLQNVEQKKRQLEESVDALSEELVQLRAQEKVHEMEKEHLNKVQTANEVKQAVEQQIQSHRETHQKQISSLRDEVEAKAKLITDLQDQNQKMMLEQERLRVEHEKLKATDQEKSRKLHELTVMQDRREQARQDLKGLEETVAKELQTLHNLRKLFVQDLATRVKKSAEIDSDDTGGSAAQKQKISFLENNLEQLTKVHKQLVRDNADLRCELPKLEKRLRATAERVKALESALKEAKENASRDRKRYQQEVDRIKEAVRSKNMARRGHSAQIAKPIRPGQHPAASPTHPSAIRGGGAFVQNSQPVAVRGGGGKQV
Procedure, shortened: (§1)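 Each kinesin motor domain was tested against MT-stimulated ATPase at 22 °C in triplicate, with compounds at 15 µM. Buffer was 7.5 mM PIPES-NaOH pH 7.0 with MgCl2, Taxol, ELIPA reagents and 1.25 mg/mL MTs. Reactions were started with 1 mM Mg2+ATP and read kinetically at 360 nm. Monastrol and AMP-PNP (1 mM) were the controls.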

[2] = target: T2, Kinesin-like protein KIFC3 (Homo sapiens) (UniProt Q9BVG8); test: Inhibition of porcine brain microtubule-stimulated human recombinant GST-tagged KIFC3 ATPase activity at 15 uM by microplate reader in presence of Mg2+ ATP relative to control; procedure, shortened: as §1
T2 sequence (whole entry): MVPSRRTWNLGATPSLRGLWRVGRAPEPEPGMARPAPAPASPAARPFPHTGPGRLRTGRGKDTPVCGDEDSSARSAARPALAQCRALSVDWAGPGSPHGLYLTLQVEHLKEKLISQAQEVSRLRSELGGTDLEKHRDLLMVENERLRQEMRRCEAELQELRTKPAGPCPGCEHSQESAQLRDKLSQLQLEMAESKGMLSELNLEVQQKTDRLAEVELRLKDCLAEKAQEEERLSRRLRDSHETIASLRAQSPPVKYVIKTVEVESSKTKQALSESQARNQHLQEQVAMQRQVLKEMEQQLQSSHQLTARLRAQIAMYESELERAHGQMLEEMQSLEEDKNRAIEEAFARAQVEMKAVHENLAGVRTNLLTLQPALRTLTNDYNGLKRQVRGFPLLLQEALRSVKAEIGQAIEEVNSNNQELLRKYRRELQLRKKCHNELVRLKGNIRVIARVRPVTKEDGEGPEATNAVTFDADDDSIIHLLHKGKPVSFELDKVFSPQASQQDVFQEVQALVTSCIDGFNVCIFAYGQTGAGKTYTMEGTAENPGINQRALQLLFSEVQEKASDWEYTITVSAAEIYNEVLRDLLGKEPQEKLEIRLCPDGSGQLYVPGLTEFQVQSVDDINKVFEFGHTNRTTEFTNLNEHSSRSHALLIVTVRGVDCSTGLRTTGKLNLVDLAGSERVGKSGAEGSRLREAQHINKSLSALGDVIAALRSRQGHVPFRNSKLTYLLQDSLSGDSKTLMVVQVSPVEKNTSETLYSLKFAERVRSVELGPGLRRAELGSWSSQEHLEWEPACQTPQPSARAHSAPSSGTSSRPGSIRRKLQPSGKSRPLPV

[3] = target: T3, Kinesin-like protein KIF3C (Homo sapiens) (UniProt O14782); test: Inhibition of porcine brain microtubule-stimulated human recombinant GST-tagged KIF3C ATPase activity at 15 uM by microplate reader in presence of Mg2+ ATP relative to control; procedure, shortened: as §1
T3 sequence (whole entry): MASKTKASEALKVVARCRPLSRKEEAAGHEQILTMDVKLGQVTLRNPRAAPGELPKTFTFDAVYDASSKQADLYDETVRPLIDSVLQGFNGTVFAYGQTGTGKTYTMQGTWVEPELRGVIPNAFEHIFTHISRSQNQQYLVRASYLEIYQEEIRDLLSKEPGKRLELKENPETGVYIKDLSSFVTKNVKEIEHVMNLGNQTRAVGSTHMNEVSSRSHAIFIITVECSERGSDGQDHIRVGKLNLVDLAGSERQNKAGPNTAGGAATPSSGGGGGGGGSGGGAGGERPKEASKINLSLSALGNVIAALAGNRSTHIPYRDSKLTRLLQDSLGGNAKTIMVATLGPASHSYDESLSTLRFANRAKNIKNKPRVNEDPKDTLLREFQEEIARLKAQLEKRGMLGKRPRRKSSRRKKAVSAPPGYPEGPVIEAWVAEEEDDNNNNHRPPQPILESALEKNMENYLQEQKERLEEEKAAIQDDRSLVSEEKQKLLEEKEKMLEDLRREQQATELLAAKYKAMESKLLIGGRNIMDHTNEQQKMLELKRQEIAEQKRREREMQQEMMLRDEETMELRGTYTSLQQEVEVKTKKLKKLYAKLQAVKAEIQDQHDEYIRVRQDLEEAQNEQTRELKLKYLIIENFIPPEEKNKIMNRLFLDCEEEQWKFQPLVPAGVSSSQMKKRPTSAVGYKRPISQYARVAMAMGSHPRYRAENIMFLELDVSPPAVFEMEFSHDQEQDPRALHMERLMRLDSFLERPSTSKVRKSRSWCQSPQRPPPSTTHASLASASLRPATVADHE

Measured: inhibition

COc1ccc2c(/C(C#N)=C/c3cccnc3)c[nH]c2c1
< 20%: [1] | [2] | [3]

N#C/C(=C\c1ccc2c(c1)OCO2)c1c[nH]c2ccccc12
< 20%: [1] | [2] | [3]

COc1ccc2[nH]cc(/C(C#N)=C/c3cccnc3)c2c1
< 20%: [1] | [2] | [3]

COc1cccc2[nH]cc(/C(C#N)=C/c3cccnc3)c12
< 20%: [1] | [2] | [3]

CCOC(=O)C1=C(C)NC(=S)NC1c1cccc(O)c1 (stereo not drawn)
< 20%: [1] | [2] | [3]

N#C/C(=C\c1cccnc1)c1c[nH]c2ccc(OCc3ccccc3)cc12
< 20%: [1] | [2] | [3]
